Hits are enriched below; roughly 2.6% of the tested compounds scored in any of these assays.
SENP8 block-1: inhibitors of human SENP8 protease; actives 1.2% (n = 330,000); Q96LD8; purified SENP8, Z-RLRGG-aminoluciferin cleavage, luminescence; inhibition, % at 10 µM; AID 2540; in the data active means inhibition above about 50%
Target sequence (Q96LD8 whole entry, looked up): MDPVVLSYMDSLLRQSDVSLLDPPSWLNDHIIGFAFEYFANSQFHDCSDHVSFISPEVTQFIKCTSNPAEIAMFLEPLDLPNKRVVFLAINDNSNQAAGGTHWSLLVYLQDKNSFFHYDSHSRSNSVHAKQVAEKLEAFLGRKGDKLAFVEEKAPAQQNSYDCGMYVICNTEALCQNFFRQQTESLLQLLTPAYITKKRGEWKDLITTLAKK
SENP1 inh: blocks the human SENP1 SUMO protease catalytic domain; Q9P0U3; recombinant SENP1 catalytic domain, CyPet-SUMO1-YPet FRET cleavage; inhibition, % at 10 µM; actives 0.21% (n = 360,000);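 active means inhibition at least 30% at 10 µM, raw YFP signal under a set limit, fluorescence ratio 0.5 to 1.5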;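 further: 0% = enzyme with DMSO and 100% = no enzyme wells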
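system = hSENP1 catalytic domain, recombinant | reagent = SFCypet-SUMO1-SFYpet substrate at 25 nM | doses = one dose per compound, 10 µM, 0.5% DMSO | incubation = enzyme reaction for 50 min at room temperature, dark | measured by = FRET, CFP and YFP emission | controls = no-enzyme low, enzyme-DMSO high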
SENP6 block: inhibitors of human SENP6 protease; Q9GZR1; Recombinant SENP6 catalytic domain, aminoluciferin luminescence; inhibition, % at 10 µM; actives 1.8% (n = 330,000); AID 2599;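 active means inhibition above about 50% at the single tested dose, limit read from the data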;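 further: plate controls were DMSO wells with enzyme for no effect and DMSO wells lacking enzyme for full effect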
Target sequence (Q9GZR1 628-1112 limits assumed): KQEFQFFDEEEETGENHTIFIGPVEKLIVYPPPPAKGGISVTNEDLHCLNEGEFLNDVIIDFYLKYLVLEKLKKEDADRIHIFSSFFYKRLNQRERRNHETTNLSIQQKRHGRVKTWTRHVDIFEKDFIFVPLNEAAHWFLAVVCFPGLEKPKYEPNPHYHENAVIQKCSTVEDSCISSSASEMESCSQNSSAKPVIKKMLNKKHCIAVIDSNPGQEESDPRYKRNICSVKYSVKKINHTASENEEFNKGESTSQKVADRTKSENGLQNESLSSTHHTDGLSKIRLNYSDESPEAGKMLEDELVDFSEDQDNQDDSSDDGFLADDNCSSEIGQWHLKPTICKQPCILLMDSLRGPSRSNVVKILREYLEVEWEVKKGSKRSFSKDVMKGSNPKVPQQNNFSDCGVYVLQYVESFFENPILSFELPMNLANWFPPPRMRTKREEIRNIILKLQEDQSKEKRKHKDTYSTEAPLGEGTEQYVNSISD
SENP8 block-2: blocks human SENP8 cleavage of Nedd8 substrate. actives 0.64% (n = 360,000). inhibition, % at 20 µM. Q96LD8. AID 602440. recombinant SENP8, Nedd8 substrate fluorescence; in the data active means inhibition mostly above about 40%, no sharp cut-off; inactive means mostly below about 27%
Platelet DG rel: modulates dense granule release in human platelets | actives 0.22% (n = 300,000) | AID 1663 | inhibition, %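 (compounds screened at 7.5 µM in platelet-rich plasma)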 | human platelet-rich plasma, SFLLRN dense granule ATP release, luminescence;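 active means mean replicate score, as percent of positive control, at or above 50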
SENP7 inh: blocks the human protease SENP7; Q9BQF6; inhibition, % at 5 µM; recombinant SENP7, Z-RLRGG-aminoluciferin luminescence, 40 min; actives 1.5% (n = 330,000);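 active means inhibition above about 50% at the single test dose, limit read from the data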;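 further: plate controls were DMSO with enzyme for no effect and no enzyme buffer wells for full effect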
SENP8 confirm: human SENP8 inhibition, confirmed; shares compounds with SENP7 inh; Recombinant SENP8, Z-RLRGG-aminoluciferin luminescence, 60 min; inhibition, % at 12.5 µM; actives 40% (n = 6,200);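 active means mean inhibition across replicates above about 50%, limit read from the data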
SENP6 conf: human SENP6 inhibition, confirmed | actives 58% (n = 6,200) | inhibition, % at 12.5 µM | shares compounds with SENP7 inh | recombinant SENP6, Z-RLRGG-aminoluciferin luminescence | AID 488915
SENP7 confirm: confirmation of human SENP7 protease inhibitors; shares compounds with SENP7 inh; recombinant SENP7, Z-RLRGG-aminoluciferin luminescence, 40 min; inhibition, % at 12.5 µM; actives 69% (n = 6,200); AID 488917
Casp3 select: caspase-3 inhibition (SENP selectivity assay); shares compounds with SENP7 inh; purified caspase-3, Z-DEVD-aminoluciferin luminescence, 60 min; inhibition, % at 12.5 µM; actives 60% (n = 6,200);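 active means mean inhibition above about 50%, limit read from the data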;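 further: plate controls were enzyme with DMSO for no effect and wells without caspase-3 for full effect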
SENP luc ctr: luminescence interference (SENP counter-screen); shares compounds with SENP7 inh; Pre-incubated SENP8/Z-RLRGG-aminoluciferin, luciferase luminescence interference; inhibition, % at 12.5 µM; actives 39% (n = 6,200); AID 488919;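 active means mean inhibition above about 50% when retested at one dose, limit read from the data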;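 further: plate controls were DMSO wells with completed reaction for no effect and substrate without enzyme for full effect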
Numbers without * were called inactive; i = inactive; nt = not tested or not shown; ! = not confirmed by another sample.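 How the source made its calls, unless noted: active means mean inhibition above about 50% in the one-dose retest (limit read from the data); inactive means the rest.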

SMILES	SENP8 block-1	SENP1 inh	SENP6 block	SENP8 block-2	Platelet DG rel	SENP7 inh	SENP8 confirm	SENP6 conf	SENP7 confirm	Casp3 select	SENP luc ctr
O=C(Cc1ccccc1F)Nc1cccc2cccnc12	-4.9	0.7	-14.7	7.4	-1.6	2.0	nt	nt	nt	nt	nt
Cc1ccc2nc(-c3ccc(O)cc3)oc2c1	85.5*	0.4	84.9*	-407.0	18.9	74.5*	83.9*	83.8*	94.3*	67.7*	24.2
CC(=O)c1ccc(N=Nc2ccc(C)cc2)cc1	82.4*	2.2	84.9*	22.4	2.9	87.3*	60.7*	62.1*	79.4*	68.0*	47.5
O=C(O)c1cccc(-c2noc(-c3cccc(Cl)c3)n2)c1	98.1*	0.8	99.3*	10.1	nt	100.7*	99.2*	100.3*	103.3*	97.5*	96.5*
C=COC(=O)CSc1nc(-c2cccs2)ccc1C#N	48.5	-23.1	56.9*	-310.5	nt	7.5	-4.7	70.1*	27.6	42.4	-5.0
Cc1ccc(-c2nnc(-c3ccc4c(c3)OCO4)o2)cc1	28.6	-0.3	47.1	-384.6	2.3	83.0*	9.4	15.9	17.0	45.8	5.0
CC1CCCCN1CC(O)COc1ccc(OCC(O)CN2CCCCC2C)cc1 (stereo not drawn)	10.5	0.9	3.8	10.8	-1.7	-2.8	nt	nt	nt	nt	nt
CC(=O)c1ccc(NC(=O)/C(=C\c2ccccc2)NC(=O)/C=C/c2ccccc2)cc1	6.4	1.8	-3.9	16.5	0.0	1.7	nt	nt	nt	nt	nt
O=C(Nc1nc2ccccc2[nH]1)c1cccc(F)c1	82.0*	-0.1	90.9*	-4.4	10.0	90.8*	8.4	84.0*	98.5*	92.1*	32.6
Cc1ccc(S(=O)(=O)N2[C@H](CC(=O)c3ccccc3)OC[C@@H]2C(C)C)cc1	nt	3.6	nt	16.3	nt	nt	nt	nt	nt	nt	nt
COc1cccc(C(=O)Nc2nnc(SCC(=O)Nc3ccc(NC(C)=O)cc3)s2)c1	54.8*	0.7	69.9*	-30.1	3.6	49.2	32.3	60.7*	86.4*	67.1*	11.9
Nn1nnc2ccccc21	-2.6	3.3	-25.6	5.8	1.0	-7.7	nt	nt	nt	nt	nt
O=C(c1cc(-c2cccc(O)c2)on1)N1CCOCC1	26.4	1.9	62.7*	14.8	14.2	46.8	48.0	41.7	69.8*	78.0*	59.0*
Nc1ccccc1CNc1nc(NCCO)nc2c1ncn2CCN1CCOCC1	-7.5	-0.7	-18.5	-1.3	-2.1	12.7	nt	nt	nt	nt	nt
O=c1[nH]c2ccccc2nc1/C=C/c1ccccc1	56.0*	-21.0	10.3	-395.1	4.0	56.3*	14.4	27.0	49.1	41.6	16.1
COc1ccc(CN2C(=O)CSCC2(C)C(=O)NCc2ccccc2)cc1 (stereo not drawn)	nt	-0.7	nt	18.5	nt	nt	nt	nt	nt	nt	nt
CC(C)N1CCC1(C)C(=O)Nc1ccc2cn[nH]c2c1 (stereo not drawn)	nt	1.3	nt	7.2	nt	nt	nt	nt	nt	nt	nt
Oc1ccc(Cl)cc1C1=NNC(c2cccs2)C1 (stereo not drawn)	-3.8	4.3	2.8	-90.8	8.5	-4.1	nt	nt	nt	nt	nt
COc1cccc(-c2nc(=S)c3c(o2)CCCC3)c1	33.5	0.9	65.0*	9.8	-5.9	0.4	37.5	21.2	59.7*	28.5	25.3
CC(=O)c1ccccc1NC(=O)c1ccc(OCc2c(C)noc2C)cc1	4.1	1.0	-2.3	-109.1	nt	2.6	nt	nt	nt	nt	nt
Clc1ccc(-n2nnc(-c3cccnc3Cl)n2)cc1Cl	3.8	2.3	20.7	4.5	-2.4	56.7*	-12.1	-4.5	14.0	8.9	0.3
Fc1ccc(-n2nnc(-c3cccnc3Cl)n2)cc1	72.0*	2.9	74.3*	13.2	3.6	80.8*	73.3*	74.6*	92.1*	83.8*	74.3*
Cc1ccc(/C=C/c2nc3ccccc3s2)s1	85.7*	-1.7	91.6*	-114.3	14.9	9.6	97.4*	100.1*	103.2*	95.2*	78.0*
O=C(c1cc(-c2ccccc2)on1)N1CCCC1	1.4	1.7	16.9	26.1	-2.5	46.2	nt	nt	nt	nt	nt
Cc1cc(N2CCOCC2)nc2ccc(NC(=S)N3CCCCC3C)cc12 (stereo not drawn)	29.2	-87.8	54.7*	-368.2	2.6	12.8	4.3	6.1	6.8	1.3	3.0
SMILES	SENP8 block-1	SENP1 inh	SENP6 block	SENP8 block-2	Platelet DG rel	SENP7 inh	SENP8 confirm	SENP6 conf	SENP7 confirm	Casp3 select	SENP luc ctr
O=C(Nc1nc2ccccc2s1)c1ccc(OCC2CCCO2)cc1 (stereo not drawn)	53.5*	0.5	70.8*	-154.8	3.2	77.0*	42.3	73.1*	92.8*	61.7*	45.9
O=C1CCCC/C1=C/NCc1ccc(F)cc1	1.9	-1.1	-13.1	2.2	2.0	2.1	nt	nt	nt	nt	nt
COc1ccc(OC)c(NC(=O)c2cc3sccc3n2C)c1	-2.7	-17.9	-19.4	-37.9	-3.5	-11.6	nt	nt	nt	nt	nt
Cc1ccc(/C(N)=N/OC(=O)c2ccc3c(c2)OCO3)cc1	59.9*	2.5	71.4*	1.7	0.2	42.3	24.2	43.2	87.0*	80.7*	19.7
O=C(Nc1nc2ccsc2c(=O)s1)c1ccco1	52.6*	-33.9	71.7*	-85.5	28.3	77.3*	79.3*	71.9*	94.3*	46.5	77.2*
Cc1ccc(C=C2C(=O)c3ccccc3C2=O)o1	79.1*	-1.7	97.0*	22.1	30.2	95.4*	96.2*	97.3*	101.0*	96.5*	74.7*
CN(C)c1ccc(/C=N/NC(=O)c2ccccc2Cl)cc1	-3.7	0.4	10.6	-145.9	-5.9	8.2	nt	nt	nt	nt	nt
CCc1ccc(/C=C2\SC(=S)N(CCCC(=O)Nc3ccc(C(=O)O)cc3)C2=O)cc1	94.2*	4.6	91.8*	19.2	1.2	82.9*	92.7*	97.0*	98.0*	77.2*	54.8*
O=C(Nc1ccc2ccccc2n1)c1ccccc1Cl	89.0*	-0.4	87.6*	5.4	4.5	95.1*	93.8*	94.4*	101.5*	94.2*	33.3
COc1ccc(C(NC(C)=O)c2cc(Cl)c3cccnc3c2O)cc1 (stereo not drawn)	6.3	-0.8	7.3	21.5	-0.2	-2.9	nt	nt	nt	nt	nt
O=C(CCCN1C(=O)S/C(=C/c2ccccc2)C1=S)Nc1ccc(C(=O)O)cc1	72.0*	-20.7	66.0*	12.4	-7.5	45.1	11.4	51.6*	71.5*	46.0	19.7
CCOC(=O)C1=C[C@@H](C2CCCC2)N(S(=O)(=O)c2ccc([N+](=O)[O-])cc2)[C@H]1c1ccccc1	nt	2.9	nt	24.5	nt	nt	nt	nt	nt	nt	nt

Assay outcomes deposited in PubChem BioAssay by several laboratories.
